These results are taken from ChEMBL document CHEMBL3797152, “Minimum structural requirements for cell membrane leakage-mediated anti-MRSA activity of macrocyclic bis(bibenzyl)s” (2016).

Test [1] has as its system Staphylococcus aureus. As to the kind of experiment: Antimicrobial activity against methicillin-resistant Staphylococcus aureus N315 after 18 to 20 hrs by liquid microdilution method. Format: functional. On the technique in general: Dilution methods test growth across graded concentrations, often in twofold steps.
The subject of test [2] is Staphylococcus aureus. The experiment in a line: Antimicrobial activity against 2-phenoxyphenol/methicillin-resistant Staphylococcus aureus after 18 to 20 hrs by liquid microdilution method. It is filed as functional.
For test [3], the system named is Staphylococcus aureus. The experiment in a line: Antimicrobial activity against methicillin-resistant Staphylococcus aureus OM481 clinical isolate after 18 to 20 hrs by liquid microdilution method. Format: functional.
For test [4], the system named is Staphylococcus aureus. The experiment in a line: Increase in cytoplasmic membrane permeability in Staphylococcus aureus N315 cells assessed as efflux of EtBr by fluorescence assay. It is filed as functional, organism-based. Put shortly: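 EtBr-loaded S. aureus N315 cells; EtBr release followed as fall in fluorescence (excitation 530 nm, emission 600 nm) after adding test compound.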

Test [5] deals with Staphylococcus aureus. As to the kind of experiment: Effect on membrane permeability assessed as decrease in intracellular potassium levels in Staphylococcus aureus N315 cells by ICP-OES analysis. Format: functional, organism-based.
Test [6] deals with Staphylococcus aureus. The experiment in a line: Increase in cytoplasmic membrane permeability in Staphylococcus aureus N315 cells assessed as influx of EtBr by fluorescence assay. Format: functional, organism-based. Put shortly:
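Energized S. aureus N315 cells; EtBr uptake followed as rise in fluorescence (excitation 530 nm, emission 600 nm) immediately after adding test compound.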

The test system of test [7] is Staphylococcus aureus. As to the kind of experiment: Bactericidal activity against Staphylococcus aureus N315 cells assessed as reduction of bacterial burden at MIC up to 24 hrs. Format: functional. The procedure, abridged:
(§1)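 S. aureus N315 (MRSA strain) survival assay: compound added at 1× or 4× its MIC, with MIC determined by liquid microdilution. Read-out is the number of viable cells remaining over time after addition.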

Test [8] relates to Staphylococcus aureus. As to the kind of experiment: Bactericidal activity against Staphylococcus aureus N315 cells assessed as reduction of bacterial burden at 4 times MIC up to 24 hrs. It is filed as functional, organism-based. The procedure, abridged:
as §1

In test [9] the test system is Staphylococcus aureus. As to the kind of experiment: Effect on membrane permeability assessed as increase in intracellular sodium levels in Staphylococcus aureus N315 cells by ICP-OES analysis. Format: functional, organism-based.

≈ marks a conversion by molar mass, not a printed value. Calls of active or inactive are those of the source. No cut-off for these calls is given here.

As usually defined, the MIC is the least concentration at which growth counts as inhibited. For `Oc1ccccc1Oc1ccccc1`, the MIC was 8 µg/mL (≈ 43 µM) in the test on Staphylococcus aureus [1], more than 128 µg/mL in the test on Staphylococcus aureus [2] and 8 µg/mL (≈ 43 µM) with Staphylococcus aureus [3].

Take `Oc1ccc(CCc2cccc(O)c2)cc1` [LUNULARIN]: the MIC in the test with Staphylococcus aureus [1], against Staphylococcus aureus [2] and against Staphylococcus aureus [3] was more than 128 µg/mL in each case.

As for `Oc1ccc(-c2ccc(CCc3ccccc3)cc2O)c(CCc2ccccc2)c1`, the result with Staphylococcus aureus [4], with Staphylococcus aureus [5], with Staphylococcus aureus [6], with Staphylococcus aureus [8] and in the test on Staphylococcus aureus [9] was Active. Also, the MIC in the test with Staphylococcus aureus [1], in the test on Staphylococcus aureus [2] and with Staphylococcus aureus [3] was 8 µg/mL (≈ 20.3 µM) in each case. Further, the Activity with Staphylococcus aureus [7] came to 3 log10CFU/ml.

For the compound `Oc1ccc2c(c1)CCc1ccc(cc1)Oc1cc(ccc1O)CCc1ccc-2c(O)c1` [RICCARDI C], the MIC with Staphylococcus aureus [1], against Staphylococcus aureus [2] and against Staphylococcus aureus [3] was 2 µg/mL (≈ 4.71 µM) each time.

As to `Cc1cc(O)ccc1-c1ccc(CCc2ccccc2)cc1O`, the outcome in the test with Staphylococcus aureus [4] and in the test with Staphylococcus aureus [6] was Active. Moreover, the MIC in the test with Staphylococcus aureus [1], against Staphylococcus aureus [2] and in the test on Staphylococcus aureus [3] was 16 µg/mL (≈ 52.6 µM) in each case.

For `Oc1ccc2c(c1)CCc1cccc(c1)-c1cccc(c1)CCc1ccc-2c(O)c1`, the MIC in the test on Staphylococcus aureus [1], against Staphylococcus aureus [2] and against Staphylococcus aureus [3] was 0.5 µg/mL (≈ 1.27 µM) in each case.

Consider `Oc1ccc(-c2ccccc2O)cc1`, for which the MIC against Staphylococcus aureus [1], against Staphylococcus aureus [2] and with Staphylococcus aureus [3] was more than 128 µg/mL each time.
